From ChEMBL document CHEMBL4118021, “Studies of TAK1-centered polypharmacology with novel covalent TAK1 inhibitors” (Bioorg Med Chem, 2017)

Key:
Assay type in all cases: cell-based
[1] = target: Cyclin-dependent kinase 17 (Homo sapiens) (UniProt Q00537); test: Inhibition of PCTAIRE2 in human SKCO1 cells at 1 uM after 4 hrs using biotin labeled SKLTENLVALKEIR probe by mass-spectrometric analysis relative to control
Summary of the method: (§1)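 Live SK-CO-1 cells exposed to compound at 1 μM or DMSO for 4 h (KiNativ). Lysates then labeled with lysine-reactive ATP/ADP-biotin probe, and probe-labeled kinase peptides quantified by mass spectrometry. Percent inhibition of probe-dependent recovery calculated relative to DMSO-treated cells.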

[2] = target: Cyclin-dependent kinase 1 (Homo sapiens) (UniProt P06493); test: Inhibition of CDC2 in human SKCO1 cells at 1 uM after 4 hrs using biotin labeled DLKPQNLLIDDK probe by mass-spectrometric analysis relative to control
Cyclin-dependent kinase 1 (Homo sapiens), sequence (P06493 whole entry, looked up): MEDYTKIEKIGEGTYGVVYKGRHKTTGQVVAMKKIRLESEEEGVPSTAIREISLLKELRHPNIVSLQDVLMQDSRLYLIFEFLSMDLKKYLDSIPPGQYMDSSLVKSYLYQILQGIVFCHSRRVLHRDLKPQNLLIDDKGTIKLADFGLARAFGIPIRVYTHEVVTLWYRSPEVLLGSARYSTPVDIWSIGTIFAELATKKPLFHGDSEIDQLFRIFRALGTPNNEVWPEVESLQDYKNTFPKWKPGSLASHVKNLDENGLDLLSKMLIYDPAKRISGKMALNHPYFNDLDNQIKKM

[3] = target: T1, Serine/threonine-protein kinase 4 (Homo sapiens) (UniProt Q13043); test: Inhibition of MST1 in human SKCO1 cells at 1 uM after 4 hrs using biotin labeled ETGQIVAIKQVPVESDLQEIIK probe by mass-spectrometric analysis relative to control; summary of the method: as §1
T1 sequence (whole entry): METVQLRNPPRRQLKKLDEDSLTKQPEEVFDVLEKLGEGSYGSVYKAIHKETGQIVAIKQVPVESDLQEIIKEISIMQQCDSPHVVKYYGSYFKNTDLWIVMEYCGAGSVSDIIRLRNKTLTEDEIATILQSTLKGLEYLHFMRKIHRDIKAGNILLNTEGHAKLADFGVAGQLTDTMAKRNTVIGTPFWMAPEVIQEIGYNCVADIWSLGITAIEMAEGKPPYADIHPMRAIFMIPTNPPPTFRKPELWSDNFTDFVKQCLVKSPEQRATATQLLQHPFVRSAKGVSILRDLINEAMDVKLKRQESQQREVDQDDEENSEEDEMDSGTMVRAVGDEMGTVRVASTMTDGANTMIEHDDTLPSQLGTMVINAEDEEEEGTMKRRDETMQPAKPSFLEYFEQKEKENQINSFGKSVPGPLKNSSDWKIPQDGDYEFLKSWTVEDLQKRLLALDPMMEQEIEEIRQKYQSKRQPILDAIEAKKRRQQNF

[4] = target: T2, Serine/threonine-protein kinase LATS1 (Homo sapiens) (UniProt O95835); test: Inhibition of LATS1 in human SKCO1 cells at 1 uM after 4 hrs using biotin labeled ALYATKTLR probe by mass-spectrometric analysis relative to control
T2 sequence (whole entry): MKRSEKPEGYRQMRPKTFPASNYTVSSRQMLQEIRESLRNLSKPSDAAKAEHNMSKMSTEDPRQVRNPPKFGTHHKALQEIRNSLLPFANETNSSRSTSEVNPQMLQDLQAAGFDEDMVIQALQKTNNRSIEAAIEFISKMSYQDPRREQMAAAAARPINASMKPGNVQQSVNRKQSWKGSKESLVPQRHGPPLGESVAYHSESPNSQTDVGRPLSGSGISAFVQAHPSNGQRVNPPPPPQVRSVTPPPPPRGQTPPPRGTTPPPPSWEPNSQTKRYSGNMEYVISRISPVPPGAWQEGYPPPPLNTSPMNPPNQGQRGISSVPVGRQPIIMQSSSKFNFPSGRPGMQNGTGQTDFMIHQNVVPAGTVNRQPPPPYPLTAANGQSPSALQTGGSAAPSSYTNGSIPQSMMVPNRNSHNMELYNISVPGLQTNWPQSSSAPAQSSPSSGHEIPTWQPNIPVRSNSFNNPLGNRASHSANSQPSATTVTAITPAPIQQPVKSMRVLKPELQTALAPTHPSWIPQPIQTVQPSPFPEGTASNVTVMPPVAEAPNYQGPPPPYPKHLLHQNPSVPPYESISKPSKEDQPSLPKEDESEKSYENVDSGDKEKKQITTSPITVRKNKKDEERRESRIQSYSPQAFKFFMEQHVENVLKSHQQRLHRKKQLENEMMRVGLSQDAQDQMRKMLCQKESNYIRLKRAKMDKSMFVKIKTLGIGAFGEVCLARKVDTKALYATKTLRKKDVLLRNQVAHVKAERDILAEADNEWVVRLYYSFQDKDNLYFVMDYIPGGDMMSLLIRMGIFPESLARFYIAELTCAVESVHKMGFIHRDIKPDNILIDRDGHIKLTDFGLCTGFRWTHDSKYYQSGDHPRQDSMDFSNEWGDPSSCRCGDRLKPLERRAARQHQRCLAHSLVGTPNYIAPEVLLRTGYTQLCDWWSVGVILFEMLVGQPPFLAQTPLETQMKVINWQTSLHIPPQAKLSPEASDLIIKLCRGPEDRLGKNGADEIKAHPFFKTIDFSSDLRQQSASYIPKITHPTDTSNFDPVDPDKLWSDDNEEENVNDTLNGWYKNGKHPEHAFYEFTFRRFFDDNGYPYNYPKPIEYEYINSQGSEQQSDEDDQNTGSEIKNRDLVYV

[5] = target: T3, Mixed lineage kinase domain-like protein (Homo sapiens) (UniProt Q8NB16); test: Inhibition of MLKL in human SKCO1 cells at 1 uM after 4 hrs using biotin labeled APVAIKVFK probe by mass-spectrometric analysis relative to control
T3 sequence (whole entry): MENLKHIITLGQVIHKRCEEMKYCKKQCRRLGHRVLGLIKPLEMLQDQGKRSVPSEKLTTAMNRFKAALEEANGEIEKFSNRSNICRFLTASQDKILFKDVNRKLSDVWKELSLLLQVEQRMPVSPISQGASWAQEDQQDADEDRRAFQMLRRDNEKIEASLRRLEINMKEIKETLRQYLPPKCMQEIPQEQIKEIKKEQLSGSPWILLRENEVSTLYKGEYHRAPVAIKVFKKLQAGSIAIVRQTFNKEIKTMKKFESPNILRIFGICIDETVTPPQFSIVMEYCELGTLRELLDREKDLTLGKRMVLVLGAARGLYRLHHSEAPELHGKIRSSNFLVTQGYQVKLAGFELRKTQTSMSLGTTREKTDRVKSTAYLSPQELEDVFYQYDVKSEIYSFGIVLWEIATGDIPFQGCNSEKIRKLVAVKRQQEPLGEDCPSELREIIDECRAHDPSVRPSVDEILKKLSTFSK

[6] = target: Aurora kinase B (Homo sapiens) (UniProt Q96GD4); test: Inhibition of AurB in human SKCO1 cells at 1 uM after 4 hrs using biotin labeled SHFIVALKVLFK probe by mass-spectrometric analysis relative to control
Aurora kinase B (Homo sapiens), sequence (Q96GD4 whole entry): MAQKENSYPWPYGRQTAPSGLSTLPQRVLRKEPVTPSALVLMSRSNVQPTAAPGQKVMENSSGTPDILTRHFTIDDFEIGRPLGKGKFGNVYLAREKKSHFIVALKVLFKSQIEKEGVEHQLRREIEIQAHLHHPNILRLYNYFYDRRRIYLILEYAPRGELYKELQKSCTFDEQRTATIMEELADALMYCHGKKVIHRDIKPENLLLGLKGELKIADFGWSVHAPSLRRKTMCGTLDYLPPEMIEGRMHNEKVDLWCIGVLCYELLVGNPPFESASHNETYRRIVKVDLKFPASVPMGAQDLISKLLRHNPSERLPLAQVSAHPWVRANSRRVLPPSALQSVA

[7] = target: Serine/threonine-protein kinase Nek4 (Homo sapiens) (UniProt P51957); test: Inhibition of NEK4 in human SKCO1 cells at 1 uM after 4 hrs using biotin labeled DLKTQNVFLTR probe by mass-spectrometric analysis relative to control; summary of the method: as §1
Serine/threonine-protein kinase Nek4 (Homo sapiens), sequence (P51957 whole entry, looked up): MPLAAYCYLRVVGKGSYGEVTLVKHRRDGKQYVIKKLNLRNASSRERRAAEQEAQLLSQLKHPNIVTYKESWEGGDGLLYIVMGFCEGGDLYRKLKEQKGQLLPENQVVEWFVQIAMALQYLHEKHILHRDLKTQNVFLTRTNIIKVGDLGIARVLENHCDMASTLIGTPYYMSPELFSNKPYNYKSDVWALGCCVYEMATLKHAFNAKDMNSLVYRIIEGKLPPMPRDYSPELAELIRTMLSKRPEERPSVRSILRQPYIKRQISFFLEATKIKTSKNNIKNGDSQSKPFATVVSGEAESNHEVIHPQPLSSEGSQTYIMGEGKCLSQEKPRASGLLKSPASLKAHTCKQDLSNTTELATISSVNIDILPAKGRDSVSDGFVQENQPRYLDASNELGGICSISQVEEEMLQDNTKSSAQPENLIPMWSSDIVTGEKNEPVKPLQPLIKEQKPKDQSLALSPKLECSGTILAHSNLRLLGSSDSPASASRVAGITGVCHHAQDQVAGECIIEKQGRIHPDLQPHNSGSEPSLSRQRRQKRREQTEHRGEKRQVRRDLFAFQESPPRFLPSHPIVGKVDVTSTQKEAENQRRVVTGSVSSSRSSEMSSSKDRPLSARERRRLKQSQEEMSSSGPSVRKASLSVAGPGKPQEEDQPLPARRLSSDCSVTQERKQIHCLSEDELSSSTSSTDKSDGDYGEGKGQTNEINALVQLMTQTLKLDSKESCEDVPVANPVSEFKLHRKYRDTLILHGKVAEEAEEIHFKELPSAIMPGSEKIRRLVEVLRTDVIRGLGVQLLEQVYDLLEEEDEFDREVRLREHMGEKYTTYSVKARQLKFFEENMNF

[8] = target: RAF proto-oncogene serine/threonine-protein kinase (Homo sapiens) (UniProt P04049); test: Inhibition of RAF1 in human SKCO1 cells at 1 uM after 4 hrs using biotin labeled DMKSNNIFLHEGLTVK probe by mass-spectrometric analysis relative to control; summary of the method: as §1
RAF proto-oncogene serine/threonine-protein kinase (Homo sapiens), sequence (P04049 whole entry): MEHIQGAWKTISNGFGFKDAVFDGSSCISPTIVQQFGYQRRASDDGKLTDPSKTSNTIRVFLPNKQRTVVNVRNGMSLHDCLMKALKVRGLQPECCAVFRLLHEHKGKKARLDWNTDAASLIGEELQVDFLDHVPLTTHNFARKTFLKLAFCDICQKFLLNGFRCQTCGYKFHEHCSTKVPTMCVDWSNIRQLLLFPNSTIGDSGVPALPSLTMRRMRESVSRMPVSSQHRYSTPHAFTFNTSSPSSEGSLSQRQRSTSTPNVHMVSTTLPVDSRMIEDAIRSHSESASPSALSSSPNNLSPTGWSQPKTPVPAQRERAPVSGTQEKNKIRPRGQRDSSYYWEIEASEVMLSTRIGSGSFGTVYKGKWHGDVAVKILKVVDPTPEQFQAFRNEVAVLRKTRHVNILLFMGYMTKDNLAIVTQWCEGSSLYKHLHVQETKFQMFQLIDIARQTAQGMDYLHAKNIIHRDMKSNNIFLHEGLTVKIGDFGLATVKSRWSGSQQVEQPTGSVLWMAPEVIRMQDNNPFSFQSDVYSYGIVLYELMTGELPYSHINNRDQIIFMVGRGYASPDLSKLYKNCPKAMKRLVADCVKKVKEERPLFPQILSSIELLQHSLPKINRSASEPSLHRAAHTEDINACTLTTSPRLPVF

Cyclin-dependent kinase 17 (Homo sapiens), sequence (Q00537 whole entry, looked up): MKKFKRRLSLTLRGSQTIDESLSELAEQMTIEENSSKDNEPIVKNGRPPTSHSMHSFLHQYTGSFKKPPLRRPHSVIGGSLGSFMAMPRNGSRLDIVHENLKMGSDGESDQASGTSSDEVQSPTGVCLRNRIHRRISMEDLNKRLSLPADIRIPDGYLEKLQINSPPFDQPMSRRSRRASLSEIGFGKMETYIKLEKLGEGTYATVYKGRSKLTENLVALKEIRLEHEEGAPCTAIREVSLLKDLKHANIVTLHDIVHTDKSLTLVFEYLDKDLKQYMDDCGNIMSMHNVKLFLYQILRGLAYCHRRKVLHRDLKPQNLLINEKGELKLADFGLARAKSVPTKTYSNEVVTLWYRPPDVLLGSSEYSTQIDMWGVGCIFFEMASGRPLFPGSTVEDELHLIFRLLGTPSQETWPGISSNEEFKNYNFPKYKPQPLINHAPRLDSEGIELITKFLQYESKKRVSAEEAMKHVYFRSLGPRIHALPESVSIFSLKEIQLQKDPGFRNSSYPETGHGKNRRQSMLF

Row | SMILES | inhibition [1] [%] | inhibition [2] [%] | inhibition [3] [%] | inhibition [4] [%] | inhibition [5] [%] | inhibition [6] [%] | inhibition [7] [%] | inhibition [8] [%]
1 | COc1cc(O)c2c(c1)/C=C/C[C@H](O)[C@H](O)C(=O)/C=C\C[C@H](C)OC2=O | 21.2 | 46.6 | -4.7 | 9.9 | 56.6 | 58.1 | 18.9 | 66.4
2 | C=CC(=O)Nc1ccccc1Nc1nc(Nc2ccc(N3CCN(C)CC3)cc2)ncc1Cl | 3.7 | 47.7 | -6.4 | 17.5 | 52.3 | 94.4 | 23.8 | 65.6
3 | C=CC(=O)Nc1ccccc1Oc1nc(Nc2cnn(CCOC)c2)ncc1Cl | 21.9 | 33.1 | -0.9 | 5.3 | 53.7 | 65.4 | 15.1 | 6.3
